ChEMBL document CHEMBL2384933, “Vitexin inhibits inflammatory pain in mice by targeting TRPV1, oxidative stress, and cytokines” (J Nat Prod, 2013)
The source made the active and inactive calls.

How the values were obtained:
Mus musculus [1] = test: Antiinflammatory activity in Swiss mouse assessed as inhibition of carrageenan-induced IL-6 production 10 mg/kg, ip administered 30 mins prior to carrageenan-challenge measured after 3 hrs by ELISA; type: functional, organism-based; set-up: dose 10 mg/kg; details: at 10 mg/kg
In short: (§1)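 Compound given ip in saline 30 min before intraplantar carrageenan (300 μg/paw). Paw skin taken 3 h later and homogenized in 500 μL buffer with protease inhibitors. TNF-α, IL-1β, IL-6, IL-33 and IL-10 measured by ELISA, reported as pg/100 mg tissue. Saline-injected paws served as controls. Six mice per group; representative of two experiments.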

Mus musculus [2] = test: Toxicity in Swiss mouse assessed as change in myeloperoxidase activity in stomach at 10 mg/kg, ip for 7 days by spectrophotometric analysis; type: organism-based; set-up: dose 10 mg/kg, route intraperitoneal; details: in vivo, 168 h
In short: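 Mice dosed daily ip at 10 mg/kg for 7 days. Stomach homogenized in 50 mM phosphate buffer pH 6.0 with 0.5% HTAB and centrifuged at 16100g. Supernatant mixed with o-dianisidine (0.167 mg/mL) and 0.015% H2O2; read at 450 nm three times within 1 min. Activity expressed as neutrophils ×10⁴/mg tissue against a neutrophil standard curve.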

Mus musculus [3] = test: Hepatotoxicity in Swiss mouse assessed as change in plasma ALT level at 10 mg/kg, ip for 7 days; type: toxicity, organism-based; set-up: dose 10 mg/kg, route intraperitoneal; details: in vivo, 168 h
In short: (§2)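 Mice dosed daily ip at 10 mg/kg for 7 days; vehicle was saline or Tris/HCl pH 8.0. Plasma AST and ALT measured with a diagnostic kit.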

Mus musculus [4] = test: Hepatotoxicity in Swiss mouse assessed as change in plasma AST level at 10 mg/kg, ip for 7 days; type: toxicity, organism-based; set-up: dose 10 mg/kg, route intraperitoneal; details: in vivo, 168 h; in short: as §2
Mus musculus [5] = test: Antioxidant activity in Swiss mouse assessed as prevention of carrageenan-induced decrease in GSH levels at 10 mg/kg, ip administered 30 mins prior to carrageenan-challenge measured after 3 hrs by UV-vis spectrophotometric analysis; type: functional, organism-based; set-up: dose 10 mg/kg
In short: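 Given at 10 mg/kg ip 30 min before intraplantar carrageenan (300 μg/paw); plantar skin taken at 3 h, four paws pooled per sample. Tissue homogenized in 0.02 M EDTA with TCA and centrifuged. Supernatant reacted with DTNB in Tris 0.4 M pH 8.9; absorbance read at 412 nm after 5 min. Reported as nmol GSH/mg tissue. Three pools per experiment.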

Mus musculus [6] = test: Antinociceptive activity in Swiss mouse assessed as decrease in complete Freund's adjuvant-induced time spent for licking paw at 10 mg/kg, ip administered 30 mins prior to complete Freund's adjuvant-challenge measured after 30 mins; type: functional, organism-based; set-up: dose 10 mg/kg
In short: (§3)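 Dosed ip 30 min before intraplantar CFA (10 μL/paw). Flinches and licking time of the injected paw counted over 0–30 min and expressed as totals for 30 min. Six mice per group; representative of two experiments.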

Mus musculus [7] = test: Antioxidant activity in Swiss mouse assessed as prevention of carrageenan-induced decrease in ferric-reducing ability potential at 10 mg/kg, ip administered 30 mins prior to carrageenan-challenge measured after 3 hrs by spectrophotometric analysis; type: functional, organism-based; set-up: dose 10 mg/kg
In short: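 Given at 10 mg/kg ip 30 min before intraplantar carrageenan; plantar skin taken at 3 h, two mice pooled per sample. Tissue homogenized in 1.15% KCl. FRAP: 37 °C for 30 min, absorbance at 595 nm. ABTS: diluted to A730 0.80 in PBS pH 7.4, read at 730 nm after 6 min. Both expressed as Trolox equivalents/mg tissue (Trolox standard 1.5–30 μmol/L final).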

Mus musculus [8] = test: Antinociceptive activity in Swiss mouse assessed as inhibition of formalin-induced paw flinching at 10 mg/kg, ip administered 30 mins prior to formalin-challenge measured after 30 mins; type: functional, organism-based; set-up: dose 10 mg/kg
In short: (§4)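 Given ip 30 min before intraplantar formalin (25 μL of 1.5% in saline). Paw flinches and licking time recorded from 0 to 30 min in 5-min bins, covering the first (0–5 min) and second (10–30 min) phases. Six mice per group; representative of two experiments.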

Mus musculus [9] = test: Antinociceptive activity in Swiss mouse assessed as inhibition of complete Freund's adjuvant-induced paw flinching at 10 mg/kg, ip administered 30 mins prior to complete Freund's adjuvant-challenge measured after 30 mins; type: functional, organism-based; set-up: dose 10 mg/kg; in short: as §3
Mus musculus [10] = test: Antinociceptive activity in Swiss mouse assessed as inhibition of carrageenan-induced mechanical hyperalgesia at 1 to 3 mg/kg, ip administered 30 mins prior to carrageenan-challenge measured after 5 hrs by electronic pressure-meter test; type: functional, organism-based
In short: (§5)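 Doses of 1–10 mg/kg given ip 30 min before intraplantar carrageenan (300 μg/paw). Electronic pressure-meter applied to mice on a wire grid floor; paw withdrawal with flinching was the end point, and each value is the average of three readings. Result reported as Δ withdrawal threshold (g) from baseline at 1, 3 and 5 h. Six mice per group; two-way ANOVA.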

Mus musculus [11] = test: Antinociceptive activity in Swiss mouse assessed as inhibition of acetic acid-induced writhing response at 10 mg/kg, ip administered 30 mins prior to acetic acid-challenge measured for 20 mins; type: functional, organism-based; set-up: dose 10 mg/kg
In short: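 Doses of 0.3–10 mg/kg given ip in saline 30 min before ip acetic acid (0.8% v/v in saline, 10 mL/kg). Cumulative abdominal writhing counted over 20 min and presented in 2-min intervals. Six mice per group; representative of two experiments.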

Mus musculus [12] = test: Antinociceptive activity in Swiss mouse assessed as inhibition of carrageenan-induced thermal hyperalgesia at 1 mg/kg, ip administered 30 mins prior to carrageenan-challenge measured after 1 to 5 hrs by hot plate test; type: functional, organism-based; set-up: dose 1 mg/kg
In short: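 Doses of 1–10 mg/kg given ip 30 min before intraplantar carrageenan (300 μg/paw). Hot plate held at 55 °C; latency to jump or lick paws recorded at 1, 3 and 5 h, with a 30 s cutoff. Two baseline latencies taken at least 10 min apart. Six mice per group.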

Mus musculus [13] = test: Neurotoxicity in Swiss mouse assessed as change in motor response at 10 mg/kg, ip after 3.5 hrs by rotarod test (reference value: 180 seconds); type: toxicity, organism-based; set-up: dose 10 mg/kg, route intraperitoneal; details: in vivo
In short: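 Rota-rod with a 2.5 cm bar at 22 rpm. Mice pre-selected 24 h earlier by staying on the bar for two consecutive 180 s periods. Given 10 mg/kg ip (vehicle 2% DMSO in saline) and tested at 1.5, 3.5 and 5.5 h, with a 180 s cutoff. n = 6.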

Mus musculus [14] = test: Antinociceptive activity in Swiss mouse assessed as inhibition of complete Freund's adjuvant-induced mechanical hyperalgesia at 10 mg/kg, ip administered 24 hrs after complete Freund's adjuvant-challenge for seven days by electronic pressure-meter test; type: functional, organism-based; set-up: dose 10 mg/kg
In short: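 Treatment at 10 mg/kg ip given daily, starting 24 h after intraplantar CFA (10 μL/paw), for seven days. Electronic pressure-meter (Δ threshold, g) and hot plate (55 °C, 30 s cutoff) read every 24 h over days 1–8. Six mice per group.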

Mus musculus [15] = test: Antinociceptive activity in Swiss mouse assessed as decrease in formalin-induced time spent for licking paw at 10 mg/kg, ip administered 30 mins prior to formalin-challenge measured after 30 mins; type: functional, organism-based; set-up: dose 10 mg/kg; in short: as §4
Mus musculus [16] = test: Antinociceptive activity in Swiss mouse assessed as inhibition of capsaicin-induced paw flinching at 10 mg/kg, ip administered 30 mins prior to capsaicin-challenge measured after 5 mins; type: functional, organism-based; set-up: dose 10 mg/kg
In short: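 Pretreatment ip 30 min before intraplantar capsaicin (1.6 μg/paw), given after an adaptation period. Mice observed individually for 5 min afterwards. Total flinches and time spent licking the injected paw were scored. Six mice per group; representative of two experiments; one-way ANOVA with Tukey's test.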

Mus musculus [17] = test: Antiinflammatory activity in Swiss mouse assessed as inhibition of carrageenan-induced TNFalpha production 10 mg/kg, ip administered 30 mins prior to carrageenan-challenge measured after 3 hrs by ELISA; type: functional, organism-based; set-up: dose 10 mg/kg; details: at 10 mg/kg; in short: as §1
Mus musculus [18] = test: Antinociceptive activity in Swiss mouse assessed as inhibition of carrageenan-induced mechanical hyperalgesia at 10 mg/kg, ip administered 30 mins prior to carrageenan-challenge measured after 1 to 5 hrs by electronic pressure-meter test; type: functional, organism-based; set-up: dose 10 mg/kg; in short: as §5

With O=c1cc(-c2ccc(O)cc2)oc2c([C@@H]3O[C@H](CO)[C@@H](O)[C@H](O)[C@H]3O)c(O)cc(O)c12 [VITEXIN] the inhibition (Mus musculus [1]) was “Active”, the Activity (Mus musculus [2]) was “Non-toxic” and the Activity (Mus musculus [3]) was “Non-toxic”. For the same compound, the Activity (Mus musculus [4]) was “Non-toxic”, the Activity (Mus musculus [5]) was “Active” and the inhibition (Mus musculus [6]) was “Active”. The Activity (Mus musculus [7]) was “Active”, the inhibition (Mus musculus [8]) was “Active” and the inhibition (Mus musculus [9]) was “Active”. For the same compound, the inhibition (Mus musculus [10]) was “Active”, the inhibition (Mus musculus [11]) was “Active” and the inhibition (Mus musculus [12]) was “inactive”. For the same compound, the Time (Mus musculus [13]) was 180 s, the inhibition (Mus musculus [14]) was “Active” and the inhibition (Mus musculus [15]) was “Active”. For the same compound, the inhibition (Mus musculus [16]) was “Active”, the inhibition (Mus musculus [17]) was “Active” and the inhibition (Mus musculus [18]) was “Active”.
